Experimental data: ChEMBL document CHEMBL2331272, “Bromotyrosine alkaloids from the Australian marine sponge Pseudoceratina verrucosa” (J Nat Prod, 2013)

Columns and labels:
NFF [1] = test: Cytotoxicity against human NFF cells assessed as inhibition of cell viability after 72 hrs by alamar blue assay; assay type: functional, cell-based
Method in brief: (§1)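 NFF fibroblasts grown in DMEM with 10% FBS and penicillin/streptomycin, 37 °C, 5% CO2; 1000 cells/well seeded and adhered overnight. Compounds tested in ten-point series, final 100 μM to 3 nM, 1% DMSO, triplicate wells; 72 h incubation. Readout by Alamar blue (10% final), ex 535/em 590 nm. IC50 by nonlinear regression; IC50 or % inhibition at 100 μM as mean SD, two independent experiments.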

HeLa [2] = test: Cytotoxicity against human HeLa cells assessed as inhibition of cell viability after 72 hrs by alamar blue assay; assay type: functional, cell-based
Method in brief: (§2)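 HeLa and PC3 cells grown in RPMI with 10% FBS and penicillin/streptomycin, 37 °C, 5% CO2; 1000 cells/well adhered overnight. Ten-point dilutions, final 100 μM to 3 nM, 1% DMSO, triplicate; 72 h exposure. Alamar blue added (10% final), fluorescence ex 535/em 590 nm. IC50 by nonlinear regression; IC50 or % inhibition at 100 μM as mean SD of two independent experiments.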

PC-3 [3] = test: Cytotoxicity against human PC3 cells assessed as inhibition of cell viability after 72 hrs by alamar blue assay; assay type: functional, cell-based; conditions: PC-3, 72 h; method in brief: as §2
HeLa [4] = test: Cytotoxicity against human HeLa cells assessed as inhibition of cell viability at 100 uM after 72 hrs by alamar blue assay; assay type: functional; method in brief: as §2
PC-3 [5] = test: Cytotoxicity against human PC3 cells assessed as inhibition of cell viability at 100 uM after 72 hrs by alamar blue assay; assay type: functional; conditions: PC-3, 72 h; method in brief: as §2
NFF [6] = test: Cytotoxicity against human NFF cells assessed as inhibition of cell viability at 100 uM after 72 hrs by alamar blue assay; assay type: functional; method in brief: as §1

| SMILES | IC50 (NFF [1]) [µM] | IC50 (HeLa [2]) [µM] | IC50 (PC-3 [3]) [µM] | inhibition at 100 µM (HeLa [4]) [%] | inhibition at 100 µM (PC-3 [5]) [%] | inhibition at 100 µM (NFF [6]) [%] |
| --- | --- | --- | --- | --- | --- | --- |
| COc1ccc(C/C(=N\O)C(=O)NC[C@@H](O)c2cc(Br)c(OCCCN(C)C)c(Br)c2)cc1Br | 16 | 19 | 4.9 |  |  |  |
| CN(C)CCCOc1c(Br)cc([C@H]2CNC(=O)O2)cc1Br |  |  |  | 44 | 35 | 29 |
| COC1=C(Br)[C@H](O)[C@@]2(C=C1Br)CC(C(=O)NCCCc1cnc(N)[nH]1)=NO2 [AEROPHOBIN 2] |  |  |  | 20 | 66 | 25 |
| COC1=C(Br)[C@H](O)[C@@]2(C=C1Br)CC(C(=O)NCC(O)c1cc(Br)c(OC[C@H]3CNC(=O)O3)c(Br)c1)=NO2 (stereo not given in full) [FOSTULARIN 2] |  | 40 |  |  | 73 | 68 |
| COC1=C(Br)[C@H](O)[C@@]2(C=C1Br)CC(C(=O)NCC(O)c1cc(Br)c(OC[C@H](O)CNC(=O)C3=NO[C@]4(C=C(Br)C(OC)=C(Br)[C@@H]4O)C3)c(Br)c1)=NO2 (stereo not given in full) [FOSTULARIN 3] |  |  |  | 46 | 60 | 48 |
